These results are taken from paper PMC6662154 (ACS Central Science, 2019).

In one assay the target is T1, PscE–PscG heterodimer (Pseudomonas aeruginosa, UniProt P95435).
T1 sequence (P95435 1-115): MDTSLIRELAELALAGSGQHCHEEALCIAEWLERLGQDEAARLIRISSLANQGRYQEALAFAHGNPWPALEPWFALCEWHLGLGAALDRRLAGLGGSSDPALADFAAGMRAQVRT
T1 sequence (Q9I317 1-67 partner): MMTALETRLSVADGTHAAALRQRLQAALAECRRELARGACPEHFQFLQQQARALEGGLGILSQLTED
In words: Fluorescence polarization competitive binding assay.

The subject of assay [1] is J774A.1 cells infected with PAO1. In words: LDH release assay, PAO1-infected macrophages. It counts as cell-based, mouse. Particulars: different concentrations, MOI 8, 5 h.
For assay [2], the system named is secretion of ExoS by PAO1. In words: Inhibition of T3SS-mediated effector secretion. It counts as cell-based, Pseudomonas aeruginosa. The conditions noted are these: 100 μM; PAO1 grown under low-calcium conditions. Summed up: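 To induce the T3SS, overnight PAO1 was diluted to OD600 0.3 in LB containing 5 mM EGTA and 20 mM MgCl2, with test compound, then shaken gently 3–4 h to OD 1.5. Controls were LB with 2% DMSO, and EGTA/MgCl2 medium with 2% DMSO. Supernatant proteins were TCA-precipitated (10%, 2 h on ice). Secreted and total ExoS were immunoblotted and measured by densitometry as % secreted of total; mean ± SD, three experiments.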

In assay [3] the test system is intracellular PAO1 in J774A.1 cells. In words: Quantification of intracellular bacteria in macrophages. The conditions noted are these: different concentrations; gentamicin at 2 h postinfection. It counts as cell-based, Pseudomonas aeruginosa. The gist of the method: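 J774A.1 cells were seeded at 5 × 10^4 per well, grown 24 h and switched to serum-free medium 1 h before infection with mid-exponential PAO1 at MOI 8. Cells were infected 2 h with test compound (0–100 μM, 2% DMSO), washed, and exposed to gentamicin (50 μg/mL) for 2 h. Lysates were plated for intracellular counts, normalised to mock-treated infected cells; mean ± SD, three experiments.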

Assay [4] deals with PAO1 in the bronchoalveolar lavage. In words: Bacterial burden in bronchoalveolar lavage of PAO1-infected mice. It counts as in vivo, mouse. Particulars: single dose 100 μM at the time of infection; sampled 18 h postinfection. The gist of the method: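 Female 6-week-old C57BL/6J mice were lightly anaesthetised with inhaled sevoflurane and given PAO1 intranasally (1 × 10^7 CFU in 20 μL PBS). Test compound (100 μM, 1% DMSO) was given with the inoculum; PBS with 1% DMSO served as mock treatment. At 18 h the animals were killed. Lavage was plated for counts. Lungs were formalin-fixed, paraffin-embedded, H&E-stained and scored by degree of inflammation.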

The next assay addresses T2, PscG (Pseudomonas aeruginosa, UniProt P95435 1-115).
T2 sequence (looked up): T1 sequence (P95435 1-115)
In words: fluorescence polarisation. (In general: Polarisation of emitted light reports the rotation of a fluorescent probe.)

For assay [5], the target named is T3, preformed PscE–PscG heterodimer (Pseudomonas aeruginosa, UniProt Q9I317 1-67; P95435 1-115).
T3 sequence (looked up) 1: T1 sequence (Q9I317 1-67 partner)
T3 sequence (looked up) 2: T1 sequence (P95435 1-115)
In words: fluorescence polarisation.

The target of assay [6] is T3, preformed PscE–PscG heterodimer. In words: ITC. On the technique in general: ITC needs no label: the signal is the heat of the interaction.
The target is the same in assay [7]. In words: fluorescence polarisation. The source holds these as a separate data set.

Where no end group is shown, it is not given here.

Regarding `Cc1coc2c1C(=O)C(=O)c1c-2ccc2c1CCCC2(C)C` [tanshinone 2A], on PscE–PscG heterodimer, the “competition with FAM-PscF69–85 for PscE–PscG binding (result in words)” value (shortened to “competition”) was “inactive”.

With `C[C@H]1COC2=C1C(=O)C(=O)c1c2ccc2c1CCCC2(C)C` [crpTSN, cryptotanshinone], at PscE–PscG heterodimer, the “competition” value was “inactive”. Also, the “inhibition of Pseudomonas-aeruginosa-induced cell lysis (LDH release), in words” value in assay [1] is “inactive”. Further, in assay [2], the “effect on secretion of ExoS” value is given as “no inhibitory activity”.

In the case of `CC(Oc1ccc(Cl)cc1Cl)C(=O)NCc1ccc2c(c1)OCO2` (stereo not drawn) [MBX-1641], the “competition” value on PscE–PscG heterodimer is recorded as “no effect”. In addition, the “inhibition of intracellular bacterial survival / proliferation of PAO1” value in assay [3] was “inhibited”. The “inhibition of Pseudomonas-aeruginosa-induced cell lysis (LDH release), in words” value in assay [1] is reported as “inhibited”. For the same molecule, the “bacterial burden in the bronchoalveolar lavage” value in [4] is “reduced bacterial burden”.

As usually defined, the Kd is the concentration at which binding is half-saturated. Read a high Kd as lower affinity. As to TVTRALRDLMQGILQKI (peptide, UniProt P95434 69-85, looked up, also: fluorescein (FAM) label) [^FAMPscF^69–85], the Kd in the assay with PscG came to 10.8 µM; in assay [5] it was 0.052 µM.

For orientation: IC50 means the concentration at which inhibition is half-maximal. With TVTRALRDLMQGILQKI (peptide, UniProt P95434 69-85, looked up) [PscF^69–85], the affinity in assay [6], expressed as Kd, was 0.0515 µM. Besides, the half-maximal inhibitory concentration (IC50) in assay [7] was 4.32 µM.
